Measured values published in ChEMBL document CHEMBL1138658, “Novel 2-aminotetralin and 3-aminochroman derivatives as selective serotonin 5-HT7 receptor agonists and antagonists” (J Med Chem, 2004).
pKi: −log10 of the molar value.

Assays:
[1] = target: Muscarinic acetylcholine receptor; assay: Inhibition of [3H]- QNB binding to rat cortex muscarinic receptor
[2] = target: 5-hydroxytryptamine receptor 7 (Rattus norvegicus, UniProt P32305); assay: Inhibition of [3H]-5-HT binding to rat 5-hydroxytryptamine 7 receptor
Sequence of 5-hydroxytryptamine receptor 7 (P32305 whole entry): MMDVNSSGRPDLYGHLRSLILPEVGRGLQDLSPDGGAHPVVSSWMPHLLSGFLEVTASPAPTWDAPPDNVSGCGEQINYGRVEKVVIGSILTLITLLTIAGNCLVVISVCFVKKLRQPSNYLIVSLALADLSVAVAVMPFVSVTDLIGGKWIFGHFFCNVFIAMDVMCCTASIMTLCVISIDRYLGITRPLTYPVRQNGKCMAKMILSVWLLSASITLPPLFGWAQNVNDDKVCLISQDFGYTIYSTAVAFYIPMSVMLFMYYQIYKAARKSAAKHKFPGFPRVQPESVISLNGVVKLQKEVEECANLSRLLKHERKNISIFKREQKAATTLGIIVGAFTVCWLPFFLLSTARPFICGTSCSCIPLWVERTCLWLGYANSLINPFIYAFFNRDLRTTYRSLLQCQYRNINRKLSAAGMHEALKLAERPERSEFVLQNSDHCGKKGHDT
Outline: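 Rat 5-HT7 receptor expressed in CHO or Sf9 cells; [3H]-5-HT radioligand displacement.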

[3] = target: T1, Adrenergic receptor alpha-1 (Rattus norvegicus, UniProt P15823+P23944+P43140); assay: Inhibition of [3H]prazosin binding to rat cortex Alpha 1 receptor
T1 sequence (P15823 whole entry): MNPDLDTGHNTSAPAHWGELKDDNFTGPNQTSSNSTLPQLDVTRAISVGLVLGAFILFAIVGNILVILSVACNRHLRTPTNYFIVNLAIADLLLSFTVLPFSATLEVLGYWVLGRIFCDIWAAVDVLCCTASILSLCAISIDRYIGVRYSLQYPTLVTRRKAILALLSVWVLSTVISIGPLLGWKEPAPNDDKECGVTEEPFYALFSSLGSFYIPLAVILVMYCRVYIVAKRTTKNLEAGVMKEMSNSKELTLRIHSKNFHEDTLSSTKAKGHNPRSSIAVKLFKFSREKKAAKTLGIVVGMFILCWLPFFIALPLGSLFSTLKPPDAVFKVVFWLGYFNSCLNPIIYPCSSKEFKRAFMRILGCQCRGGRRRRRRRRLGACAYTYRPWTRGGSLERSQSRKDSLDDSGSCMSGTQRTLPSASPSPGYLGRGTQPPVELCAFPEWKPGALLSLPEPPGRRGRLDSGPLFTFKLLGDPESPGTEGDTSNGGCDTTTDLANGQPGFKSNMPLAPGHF
T1 sequence (P23944 whole entry): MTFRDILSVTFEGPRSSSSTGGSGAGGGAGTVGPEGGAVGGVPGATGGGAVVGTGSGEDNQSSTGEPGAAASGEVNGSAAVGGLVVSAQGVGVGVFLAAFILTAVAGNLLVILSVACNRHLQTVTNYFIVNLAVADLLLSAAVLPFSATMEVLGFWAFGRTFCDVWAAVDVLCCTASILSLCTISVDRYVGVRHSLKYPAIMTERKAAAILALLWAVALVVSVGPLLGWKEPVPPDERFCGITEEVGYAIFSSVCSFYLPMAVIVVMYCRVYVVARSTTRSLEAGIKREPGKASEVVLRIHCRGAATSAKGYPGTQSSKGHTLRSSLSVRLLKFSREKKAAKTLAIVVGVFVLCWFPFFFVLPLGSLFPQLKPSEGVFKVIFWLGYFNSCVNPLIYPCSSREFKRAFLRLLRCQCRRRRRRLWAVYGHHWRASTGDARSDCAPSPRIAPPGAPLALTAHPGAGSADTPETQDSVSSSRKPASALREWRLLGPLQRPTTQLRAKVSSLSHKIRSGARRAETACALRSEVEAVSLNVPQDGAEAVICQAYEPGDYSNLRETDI
T1 sequence (P43140 whole entry): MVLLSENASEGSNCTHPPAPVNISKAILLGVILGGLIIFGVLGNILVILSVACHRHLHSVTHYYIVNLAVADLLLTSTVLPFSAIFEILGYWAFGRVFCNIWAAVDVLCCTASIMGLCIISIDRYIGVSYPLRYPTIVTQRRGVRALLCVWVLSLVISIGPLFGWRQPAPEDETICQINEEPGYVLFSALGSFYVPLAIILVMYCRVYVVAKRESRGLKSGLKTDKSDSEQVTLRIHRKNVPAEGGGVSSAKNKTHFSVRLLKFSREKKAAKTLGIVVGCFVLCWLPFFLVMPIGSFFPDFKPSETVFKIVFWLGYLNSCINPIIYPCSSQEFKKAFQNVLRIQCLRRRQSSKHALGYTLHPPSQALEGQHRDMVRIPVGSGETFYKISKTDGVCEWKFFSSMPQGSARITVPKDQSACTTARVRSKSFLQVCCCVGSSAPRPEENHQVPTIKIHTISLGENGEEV

[4] = target: D(1A) dopamine receptor (Rattus norvegicus, UniProt P18901); assay: Inhibition of [3H]SCH-23390 binding to rat striatum Dopamine receptor 1; format: tissue-based
Sequence of D(1A) dopamine receptor (P18901 whole entry): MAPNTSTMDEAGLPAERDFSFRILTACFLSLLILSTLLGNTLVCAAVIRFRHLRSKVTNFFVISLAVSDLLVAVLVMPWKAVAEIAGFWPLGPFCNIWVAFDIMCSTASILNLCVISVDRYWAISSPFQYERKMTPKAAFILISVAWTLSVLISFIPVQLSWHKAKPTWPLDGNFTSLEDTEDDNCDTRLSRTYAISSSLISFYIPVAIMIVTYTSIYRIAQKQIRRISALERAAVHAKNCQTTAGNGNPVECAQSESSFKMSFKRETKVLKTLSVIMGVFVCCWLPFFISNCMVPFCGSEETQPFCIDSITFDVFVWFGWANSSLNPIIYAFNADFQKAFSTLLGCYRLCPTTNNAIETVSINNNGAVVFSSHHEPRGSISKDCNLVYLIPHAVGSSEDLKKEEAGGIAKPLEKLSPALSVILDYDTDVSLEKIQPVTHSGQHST

[5] = target: T2, 5-hydroxytryptamine receptor 1A (Rattus norvegicus, UniProt P19327); assay: Inhibition of [3H]8-OH-DPAT binding to rat 5-hydroxytryptamine 1A receptor
T2 sequence (P19327 whole entry): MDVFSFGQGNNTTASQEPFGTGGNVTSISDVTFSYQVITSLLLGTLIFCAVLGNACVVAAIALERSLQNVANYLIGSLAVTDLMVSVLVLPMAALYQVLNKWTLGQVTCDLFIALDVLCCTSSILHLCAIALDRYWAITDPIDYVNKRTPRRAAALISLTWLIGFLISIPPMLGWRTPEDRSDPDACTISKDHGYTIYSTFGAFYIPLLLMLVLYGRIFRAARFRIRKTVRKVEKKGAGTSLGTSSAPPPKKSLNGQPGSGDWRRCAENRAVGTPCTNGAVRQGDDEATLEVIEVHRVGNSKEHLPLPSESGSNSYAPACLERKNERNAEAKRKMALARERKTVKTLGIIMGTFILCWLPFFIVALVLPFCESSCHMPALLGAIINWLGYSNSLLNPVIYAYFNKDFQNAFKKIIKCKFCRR
Outline: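 Radioligand [3H]-8-OH-DPAT; receptor source either CHO cells expressing human 5-HT1A or rat hippocampal cells.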

| SMILES | Ki [1] | pKi [2] | Ki [3] | pKi [4] | pKi [5] |
| --- | --- | --- | --- | --- | --- |
| COc1cccc(OC)c1-c1cccc2c1CC[C@H](N(C)C)C2 | > 1000 nM | 8.59 | 3670 nM | < 6.00 | 5.85 |
| CCCN(CCC)[C@H]1CCc2c(cccc2-c2c(OC)cccc2OC)C1 | > 1000 nM | 8.10 | > 1000 nM | < 6.00 | 6.46 |
